# Sampled rows, rich in hits. Any-hit rate of the full collection: about 5.3%.
# T cruzi inh = blocks replication of Trypanosoma cruzi. T. cruzi beta-gal in NIH3T3, luminescence, 90 h. inhibition, % (no concentration beside the values). 1.4% of 300,000 active;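 active means mean inhibition across valid replicates above about 55%, limit read from the data; inconclusive means mean below that limit but half or more replicates reach it; inactive means mean below it, under half of replicates reach it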;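 further: signal also drops with host cell toxicity which is not excluded here; 0% = plate median of DMSO wells and 100% = zero luminescence signal; higher percent means less beta-gal luminescence so fewer parasites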
#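 System: mouse NIH/3T3 fibroblasts infected with β-gal-expressing T. cruzi Tulahuen C4 / Input: NIH/3T3 cells, 5,000 per well / Buffer or medium: Low-serum DMEM with 2% FBS / Probe or stimulus: 5000 reporter trypomastigotes per well / Schedule: ≥90 h infection period, 3 h prior cell attachment / Measured by: GalScreen luminescence, 60 min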
# Calb FLC = affects C. albicans growth with fluconazole; C. albicans CaCi-2 + fluconazole, Alamar Blue growth, 48 h; growth inhibition, % (test concentration not listed); 0.57% of 300,000 active; AID 1979;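 active means growth inhibition above about 58% in most replicates, limit read from the data, passing the limit was not always enough; inconclusive means exactly half the replicates above a set limit; inactive means most replicates below a set limit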;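 further: all wells also contain fluconazole at 8 µg/ml as a sub-toxic cotreatment; 0% = median of DMSO wells and 100% = median of geldanamycin control wells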
# Mdm2 MdmX PPI = human Mdm2/MdmX binding inhibition | AID 485346 | SaOS-2 split-luciferase Mdm2/MdmX complementation, luminescence | inhibition, % at 8 µM | O15151+Q00987 | 3% of 330,000 active;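 active means inhibition of at least 50% at 8 µM in the primary screen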
# Target sequence (O15151 whole entry, looked up): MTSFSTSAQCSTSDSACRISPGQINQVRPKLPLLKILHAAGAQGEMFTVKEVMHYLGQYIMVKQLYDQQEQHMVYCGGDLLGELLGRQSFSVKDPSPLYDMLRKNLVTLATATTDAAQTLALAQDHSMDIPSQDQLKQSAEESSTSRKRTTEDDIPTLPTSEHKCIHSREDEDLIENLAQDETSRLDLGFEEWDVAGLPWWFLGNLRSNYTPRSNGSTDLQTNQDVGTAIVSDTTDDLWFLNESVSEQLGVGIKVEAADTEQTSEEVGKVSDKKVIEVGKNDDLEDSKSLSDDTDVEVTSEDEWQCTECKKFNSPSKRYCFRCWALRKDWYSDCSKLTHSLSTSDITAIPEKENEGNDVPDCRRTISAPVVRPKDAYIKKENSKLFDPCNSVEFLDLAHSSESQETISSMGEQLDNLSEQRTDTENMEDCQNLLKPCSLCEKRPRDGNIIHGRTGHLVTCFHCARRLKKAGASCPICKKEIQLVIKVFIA
# Target sequence (Q00987 whole entry, looked up): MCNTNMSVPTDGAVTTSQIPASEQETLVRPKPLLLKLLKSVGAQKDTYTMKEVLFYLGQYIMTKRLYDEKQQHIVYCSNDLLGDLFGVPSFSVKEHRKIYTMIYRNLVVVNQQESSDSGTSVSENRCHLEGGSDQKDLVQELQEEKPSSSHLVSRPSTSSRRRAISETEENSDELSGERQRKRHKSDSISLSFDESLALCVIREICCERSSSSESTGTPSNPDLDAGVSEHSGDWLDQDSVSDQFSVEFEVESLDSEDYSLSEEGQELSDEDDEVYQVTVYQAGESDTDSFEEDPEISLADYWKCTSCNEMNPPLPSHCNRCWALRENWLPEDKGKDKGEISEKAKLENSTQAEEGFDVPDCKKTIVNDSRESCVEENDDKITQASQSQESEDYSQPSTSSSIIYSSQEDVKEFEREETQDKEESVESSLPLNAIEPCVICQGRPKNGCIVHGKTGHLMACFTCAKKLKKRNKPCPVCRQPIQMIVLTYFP
# NALP3 yeast inh = NALP3 inhibition in yeast; 0.39% of 330,000 active; inhibition, % at 10 µM; AID 2825; Yeast reconstituted NLRP3/ASC/caspase-1, beta-gal luminescence, 24 h;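 active means inhibition of 50% or more; inactive means inhibition below 50%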;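 further: plate controls were induced DMSO wells for no effect and uninduced yeast grown without galactose for full effect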
# CSC inhib = cancer stem cell inhibition; cancer stem cell-like cells viability, luminescence; inhibition, % at 7.5 µM; AID 2717; 1.1% of 300,000 active; in the data active means inhibition above about 75%; inconclusive means no clear call, values can overlap the other calls; tested in HMLE shEcad cells
# Beta cell apopt = blocks beta cell apoptosis | INS-1E cytokine-induced death, ATP luminescence, 48 h; percent of positive-control rescue, neutral wells zero | protection from apoptosis, % (test concentration not listed) | 0.8% of 300,000 active;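 active means Every replicate reaches about 75%, or at least half do and their mean reaches it too, limit read from the data; inconclusive means At least half of replicates reach the limit but their mean does not; inactive means Under half of replicates reach the limit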;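 further: 0% = cytokine-treated negative control wells and 100% = positive control rescue; higher means more ATP so stronger rescue from cytokine killing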
# * marks the source's active call; other numbers are inactive results; ? = inconclusive; · = no result given.
SMILES,T cruzi inh,Calb FLC,Mdm2 MdmX PPI,NALP3 yeast inh,CSC inhib,Beta cell apopt
COc1ccccc1Cc1noc(-c2cc(Cl)ccc2OC)n1,32,-20,11,17,18,-12
Cc1cc(C)n(CC(=O)N/N=C/c2cc(Br)cc([N+](=O)[O-])c2O)n1,65*,?,9,43,34,-2
COC(=O)c1sc(NC(=O)C2c3ccccc3Oc3ccccc32)c(C(=O)OC)c1C,10,4,9,-9,16,116*
CN1/C(=C\C(=O)C[n+]2ccc3ccccc3c2)C(C)(C)c2ccccc21,61*,-2,40,8,·,·
COc1ccccc1CN1CCN(Cc2nc(-c3cccs3)no2)CC1,61*,-6,-56,11,7,0
COc1ccccc1C(OC(=O)c1ccco1)C(=O)NC(C)(C)C (configuration not stated),5,-4,19,-1,-2,-4
CCOC(=O)c1[nH]c(C)c(C(=O)OCC(=O)NCc2ccc(OC)c(OC)c2)c1C,·,·,12,16,8,-4
COC(=O)c1ccc(C23CC4(C2)[C@H](CN(Cc2cccnc2)[C@@H]4c2ccccc2)C3c2ccc(C(F)(F)F)cc2)cc1 (some centres not stated),31,-7,18,10,10,2
COc1ccc(-n2c(CNc3ccc(C)cc3)nnc2SCC(=O)Nc2nc(-c3ccccc3)cs2)cc1,8,-2,34,-9,3,86*
O=C(Nc1ccccc1)Nc1cccc2ccccc12,-8,-18,16,4,3,6
O=C1NN(c2cccc(Br)c2)C(=O)/C1=C\c1ccc(O)cc1,11,-12,5,7,108*,-11
COc1cccc(/C=N/Nc2nccnc2Cl)c1O,34,106*,48,15,·,·
Cc1ccc(S(=O)(=O)N2CCC(=O)N(C(COCc3cccc(Cl)c3)Cc3ccccc3)CC2)cc1 (configuration not stated),31,-7,15,13,15,1
Cc1c2c(nc3ccccc13)CCC(C(C)(C)C)C2 (configuration not stated),57*,8,-32,21,8,14
Cc1ccccc1-c1nc(-c2ccc(NC(=O)c3ccc4c(c3)OCO4)cc2)no1,6,24,38,8,5,9
CC(=O)N1C(=O)C(=C2C=C(C)OC(C)=C2)c2ccccc21,-9,-10,-8,41,-10,·
CCOc1ccccc1N(CC)C(=O)c1ccc2c(=O)n3c(nc2c1)CCCCC3,0,-3,13,-2,0,3
COc1ccc(CN=Cc2[nH]c3ccc(Br)c(Cl)c3c2O)cc1,55*,-23,13,16,-7,-19
COc1ccc(CCN2C(=S)N(C)C(=O)C2CC(=O)Nc2ccc(OC)cc2)cc1 (configuration not stated),3,-17,0,1,97*,2
Cc1nc(N2CCN(C(=O)c3ccco3)CC2)c2c3c(sc2n1)CC(C)CC3 (configuration not stated),38,42,23,12,1,80*
Cc1ccc(Oc2c(C)nc(-c3ccccc3)[nH]c2=O)cc1,-1,4,10,3,-3,12
COc1cc(NC(=O)CCN2CCN(C/C=C/c3ccccc3)CC2)cc(OC)c1,58*,-5,-2,14,-6,-5
Cc1nn(-c2ccccc2)c(NC(=O)c2ccccc2)c1Br,-8,4,7,17,·,-4
CCCCCCCCC(=O)NNC(=O)c1c(O)c2ccccc2n(CC)c1=O,-17,94*,31,33,·,-2
O=C(Nc1ccn(Cc2c(F)c(F)cc(F)c2F)n1)c1ccc(COc2ccccc2Cl)cc1,63*,18,25,-5,14,0
SMILES,T cruzi inh,Calb FLC,Mdm2 MdmX PPI,NALP3 yeast inh,CSC inhib,Beta cell apopt
Cc1ccc(C2CC(c3cccs3)=NN2C(=O)CSc2nc(=O)n3ccc(C)cc3n2)cc1 (configuration not stated),60*,-2,15,14,6,-1
O=C(CCc1ccccc1)NNC(=S)NC(=O)c1ccc(Cl)cc1,-47,80*,29,22,4,·
COc1ccc(C2CC(=O)c3cnc(N4CCc5ccccc54)nc3C2)c(OC)c1 (configuration not stated),-2,9,21,1,-2,2
Cc1cc(C)n2nc(C(=O)NCc3cccc(C(F)(F)F)c3)nc2n1,76*,6,12,7,-1,-4
COc1ccc(CCNC(=O)c2c(O)c3ccccc3n(C)c2=O)cc1,1,96*,28,13,-13,-6
Nc1nc(-c2ccc(Br)cc2)c(S(=O)(=O)c2ccccc2)s1,5,3,-19,12,6,-4
COc1cc2c(cc1NC(=O)c1cccc(S(=O)(=O)N(C)C)c1)oc1ccccc12,47,-9,-61,19,126*,3
CCCCCOC(=O)Nc1nnc(CCC)s1,47,-12,25,10,-4,-4
CS/C(=N\S(=O)(=O)c1cccs1)Nc1ccc(Cl)cc1,-6,85*,11,14,4,-28
COc1ccc(N(CC(=O)NCCC2=CCCCC2)S(=O)(=O)c2ccc(C)cc2)cc1,62*,-3,16,25,-4,3
CCOC(=O)/C=C1\SCC(=O)N1CC(=O)NC(c1ccccc1)c1ccccc1,5,-25,-20,-13,11,3
COc1cccc(-c2nc(N3CCN(C)CC3)c3ccccc3n2)c1O,55*,-7,-8,-3,14,21
CCOc1ccccc1C(=O)OCC(=O)NCCc1ccc(OC)cc1,·,·,22,23,-21,-3
CN1CCC(OC(=O)c2ccc(Cl)cc2Cl)CC1,58*,-18,10,30,53,-18
COc1ccc(/C=N/Nc2nccnc2Cl)c(OC)c1,10,-11,-15,34,-1,-8
Nc1[nH]n(-c2ccccc2)c(=O)c1N=Nc1ccc2c(c1)OCO2,12,4,-169,12,113*,15
COCCCNC(=O)CCCC(=O)NCCCOC,-18,-13,43,-6,-22,-2
CC(=O)NC1=NN(C(C)=O)C(C)(CCS(=O)(=O)c2ccc(Br)cc2)S1 (configuration not stated),-1,17,7,-1,-3,0
O=C(COc1ccccc1-c1ccccc1)N/N=C/c1cccc2ccccc12,41,6,32,21,95*,-9
CCc1nc2ccccc2c2nc3ccccc3n12,-24,0,-4,11,-13,-1
CCSc1nnnn1-c1ccccc1,3,?,25,-3,-13,-4
CCCCn1c(=O)c(CCC(=O)OCC(=O)NC(C)c2ccccc2)nc2ccccc21 (configuration not stated),-2,-32,14,-1,-22,5
COC(=O)CCCC1=CC2=CC(=O)C(C)(OC(=O)c3cccs3)C(=O)C2=CN1C1CCCC1 (configuration not stated),-5,21,-22,3,-10,3
CC(C)OP(=O)(OC(C)C)C(Nc1ccc(C(=O)O)cc1)c1ccccc1 (configuration not stated),2,10,23,-15,-24,-11

# Compound activity as filed in PubChem.
